Laboratory results from ChEMBL document CHEMBL1124280, “Synthesis and biological evaluation of isomeric dinucleoside monophosphates and monomethylphosphonates of 9-beta-D-arabinofuranosyladenine and related analogues” (1988).

How the values were obtained:
Type in all cases: functional
HeLa [1] = experiment: Minimum inhibitory concentration against vaccinia virus in aneuploid (Hela) human cells
FM3A = experiment: Inhibitory effect on proliferation of Murine mammary Carcinoma (FM3A); details: Mus musculus, read-out: ID50 (the source's name)
Oryctolagus cuniculus [2] = species on record: Oryctolagus cuniculus; experiment: Antiviral activity in primary rabbit kidney cell cultures against Herpes simplex virus type 2 Strain Lyons
Oryctolagus cuniculus [3] = species on record: Oryctolagus cuniculus; experiment: Minimum cytotoxic concentration against herpes simplex virus in primary rabbit kidney cell cultures
In short: (§1)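 Uninfected confluent monolayers (rabbit kidney, HeLa, Vero or E6SM) were incubated with compound for the same time as the antiviral assay. The value is the lowest concentration (µg/mL) that causes a microscopically detectable change in normal cell morphology.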

[4] = Inhibitory effect on proliferation of Human T-Lymphoblast (Molt/4F) cells; details: read-out: ID50 (the source's name)
Oryctolagus cuniculus [5] = species on record: Oryctolagus cuniculus; experiment: Antiviral activity in primary rabbit kidney cell cultures against vaccinia virus
Oryctolagus cuniculus [6] = species on record: Oryctolagus cuniculus; experiment: Antiviral activity in primary rabbit kidney cell cultures against Herpes Simplex virus type 1 (KOS strain)
Homo sapiens [7] = species on record: Homo sapiens; experiment: Minimum inhibitory concentration against vaccinia virus in diploid (E6SM) human cell culture
Oryctolagus cuniculus [8] = species on record: Oryctolagus cuniculus; experiment: Antiviral activity in primary rabbit kidney cell cultures against Herpes Simplex virus type 1 (TK-strain B2006)
Homo sapiens [9] = species on record: Homo sapiens; experiment: Minimum cytotoxic concentration in diploid (E6SM) human cell culture; in short: as §1
Oryctolagus cuniculus [10] = species on record: Oryctolagus cuniculus; experiment: Antiviral activity in primary rabbit kidney cell cultures against Herpes simplex virus type 2 Strain 196
Vero [11] = experiment: Minimum inhibitory concentration against vaccinia virus in vero cells of African green monkey kidney; details: Chlorocebus sabaeus
Vero [12] = experiment: Minimum cytotoxic concentration in vero cells of African green monkey kidney; details: Chlorocebus sabaeus; in short: as §1
Oryctolagus cuniculus [13] = species on record: Oryctolagus cuniculus; experiment: Antiviral activity in primary rabbit kidney cell cultures against Herpes simplex virus type 2 Strain G
Oryctolagus cuniculus [14] = species on record: Oryctolagus cuniculus; experiment: Antiviral activity in primary rabbit kidney cell cultures against vesicular stomatitis virus
Oryctolagus cuniculus [15] = species on record: Oryctolagus cuniculus; experiment: Antiviral activity in primary rabbit kidney cell cultures against Herpes Simplex virus type 1 (McIntyre strain)
L1210 = experiment: Inhibitory effect on Proliferation of Murine Leukemia (L1210); details: Mus musculus, read-out: ID50 (the source's name)
Oryctolagus cuniculus [16] = species on record: Oryctolagus cuniculus; experiment: Antiviral activity in primary rabbit kidney cell cultures against Herpes Simplex virus type 1 (TK-strain VMW I837)
Homo sapiens [17] = species on record: Homo sapiens; experiment: Inhibitory effect on proliferation of Human B-Lymphoblast (Raji); details: read-out: ID50 (the source's name)
Oryctolagus cuniculus [18] = species on record: Oryctolagus cuniculus; experiment: Antiviral activity in primary rabbit kidney cell cultures against Herpes Simplex virus type 1 (Fstrain)
HeLa [19] = experiment: Minimum cytotoxic concentration against vaccinia virus in aneuploid (Hela) human cells; in short: as §1

Row | Compound | MIC (HeLa [1]) [µg/mL] | IC50 (FM3A) [µg/mL] | MIC (Oryctolagus cuniculus [2]) [µg/mL] | MCC (Oryctolagus cuniculus [3]) [µg/mL] | IC50 [4] [µg/mL] | MIC (Oryctolagus cuniculus [5]) [µg/mL] | MIC (Oryctolagus cuniculus [6]) [µg/mL] | MIC (Homo sapiens [7]) [µg/mL] | MIC (Oryctolagus cuniculus [8]) [µg/mL] | MCC (Homo sapiens [9]) [µg/mL] | MIC (Oryctolagus cuniculus [10]) [µg/mL] | MIC (Vero [11]) [µg/mL] | MCC (Vero [12]) [µg/mL] | MIC (Oryctolagus cuniculus [13]) [µg/mL] | MIC (Oryctolagus cuniculus [14]) [µg/mL] | MIC (Oryctolagus cuniculus [15]) [µg/mL] | IC50 (L1210) [µg/mL] | MIC (Oryctolagus cuniculus [16]) [µg/mL] | IC50 (Homo sapiens [17]) [µg/mL] | MIC (Oryctolagus cuniculus [18]) [µg/mL] | other results
1 | Nc1ncnc2c1ncn2[C@@H]1O[C@H](CO)[C@@H](OP(=O)([O-])O[C@H]2[C@H](O)[C@H](n3cnc4c(N)ncnc43)O[C@@H]2CO)[C@@H]1O.[Na+] | > 400 | > 100 | > 400 | > 400 | > 100 | 300 | > 400 | > 400 | > 400 | > 400 | > 400 | > 400 | ≥ 400 | > 400 | > 400 | > 400 | > 100 | > 400 | > 100 | > 400 | MCC (HeLa [19]): ≥ 400 µg/mL
2 | Nc1ncnc2c1ncn2[C@@H]1O[C@H](COP(=O)(O)O)[C@@H](O)[C@@H]1O [VIDARABINE PHOSPHATE] | 20 | 23.9 | 2 | > 100 | 18.5 | 0.2 | 20 | 7 | 20 | ≥ 400 | 20 | 20 | ≥ 200 | 7 | > 400 | 10 | 24.2 | 20 | 32.6 | 7 | MCC (HeLa [19]): ≥ 400 µg/mL
3 | Nc1ncnc2c1ncn2[C@@H]1O[C@H](COP(=O)([O-])OC[C@H]2O[C@H](n3cnc4c(N)ncnc43)[C@@H](O)[C@@H]2O)[C@@H](O)[C@@H]1O.[Na+] | 200 | 86.6 | 20 | > 400 | 43 | 7 | 70 | 20 | 300 | ≥ 400 | 100 | 70 | > 400 | 70 | > 400 | 70 | > 100 | 150 | > 100 | 70 | MCC (HeLa [19]): > 400 µg/mL
